# According to ChEMBL document CHEMBL1165965, “Synthesis and structure-activity relationships of 1,2,3,4-tetrahydropyrido[2,3-b]pyrazines as potent and selective inhibitors of the anaplastic lymphoma kinase” (Bioorg Med Chem, 2010):
# Key:
# [1] = biological target: Tyrosine-protein kinase Fyn (Homo sapiens) (UniProt P06241); assay: Inhibition of FYN at 1 uM
# Method in brief: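 Single-concentration screen on the Ambit KINOMEscan platform, run against a panel of 250–400 kinases. Per-kinase inhibition was also summarized as S(90), the fraction of kinases inhibited by more than 90%.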
# [2] = biological target: Serine/threonine-protein kinase PAK 2 (Homo sapiens) (UniProt Q13177); assay: Inhibition of PAK2 at 1 uM
# Sequence of Serine/threonine-protein kinase PAK 2 (Homo sapiens) (Q13177 whole entry): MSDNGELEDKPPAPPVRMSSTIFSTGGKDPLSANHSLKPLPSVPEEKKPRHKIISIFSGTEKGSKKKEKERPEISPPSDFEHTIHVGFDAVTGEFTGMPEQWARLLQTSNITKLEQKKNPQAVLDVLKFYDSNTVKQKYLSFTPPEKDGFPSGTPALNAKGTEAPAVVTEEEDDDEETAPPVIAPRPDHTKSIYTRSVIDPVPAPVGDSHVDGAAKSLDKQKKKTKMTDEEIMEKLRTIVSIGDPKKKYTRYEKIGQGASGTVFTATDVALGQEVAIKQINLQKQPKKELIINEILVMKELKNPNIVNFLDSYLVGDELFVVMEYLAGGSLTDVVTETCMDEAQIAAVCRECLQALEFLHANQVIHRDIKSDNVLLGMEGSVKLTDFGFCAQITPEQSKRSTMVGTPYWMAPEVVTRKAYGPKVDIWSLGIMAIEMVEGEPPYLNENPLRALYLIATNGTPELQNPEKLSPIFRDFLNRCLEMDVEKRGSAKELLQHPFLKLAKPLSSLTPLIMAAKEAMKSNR
# [3] = biological target: T1, Serine/threonine-protein kinase TNNI3K (Homo sapiens) (UniProt Q59H18); assay: Inhibition of TNNI3K at 1 uM
# T1 sequence (whole entry): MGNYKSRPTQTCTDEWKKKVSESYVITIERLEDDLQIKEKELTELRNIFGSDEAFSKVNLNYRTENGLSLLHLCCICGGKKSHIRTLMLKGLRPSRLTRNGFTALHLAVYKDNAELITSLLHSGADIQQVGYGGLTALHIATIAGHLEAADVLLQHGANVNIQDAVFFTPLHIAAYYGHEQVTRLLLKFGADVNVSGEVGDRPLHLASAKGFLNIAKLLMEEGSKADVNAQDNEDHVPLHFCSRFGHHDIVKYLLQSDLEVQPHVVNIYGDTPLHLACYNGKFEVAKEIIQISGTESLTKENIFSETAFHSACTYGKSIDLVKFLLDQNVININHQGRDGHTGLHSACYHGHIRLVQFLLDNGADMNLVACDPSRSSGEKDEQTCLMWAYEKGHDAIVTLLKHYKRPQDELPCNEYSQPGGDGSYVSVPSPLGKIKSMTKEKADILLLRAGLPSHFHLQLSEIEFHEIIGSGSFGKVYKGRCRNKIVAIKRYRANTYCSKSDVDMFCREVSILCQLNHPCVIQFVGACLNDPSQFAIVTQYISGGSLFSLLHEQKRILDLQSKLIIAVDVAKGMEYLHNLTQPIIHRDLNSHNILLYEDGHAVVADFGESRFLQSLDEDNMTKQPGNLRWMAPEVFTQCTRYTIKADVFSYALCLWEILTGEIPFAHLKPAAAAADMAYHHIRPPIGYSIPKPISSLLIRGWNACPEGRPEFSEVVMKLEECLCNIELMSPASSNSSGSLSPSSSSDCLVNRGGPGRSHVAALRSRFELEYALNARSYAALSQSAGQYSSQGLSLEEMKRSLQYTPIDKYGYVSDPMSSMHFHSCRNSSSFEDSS
# [4] = biological target: T2, Tyrosine-protein kinase Tec (Homo sapiens) (UniProt P42680); assay: Inhibition of TEC at 1 uM
# T2 sequence (whole entry): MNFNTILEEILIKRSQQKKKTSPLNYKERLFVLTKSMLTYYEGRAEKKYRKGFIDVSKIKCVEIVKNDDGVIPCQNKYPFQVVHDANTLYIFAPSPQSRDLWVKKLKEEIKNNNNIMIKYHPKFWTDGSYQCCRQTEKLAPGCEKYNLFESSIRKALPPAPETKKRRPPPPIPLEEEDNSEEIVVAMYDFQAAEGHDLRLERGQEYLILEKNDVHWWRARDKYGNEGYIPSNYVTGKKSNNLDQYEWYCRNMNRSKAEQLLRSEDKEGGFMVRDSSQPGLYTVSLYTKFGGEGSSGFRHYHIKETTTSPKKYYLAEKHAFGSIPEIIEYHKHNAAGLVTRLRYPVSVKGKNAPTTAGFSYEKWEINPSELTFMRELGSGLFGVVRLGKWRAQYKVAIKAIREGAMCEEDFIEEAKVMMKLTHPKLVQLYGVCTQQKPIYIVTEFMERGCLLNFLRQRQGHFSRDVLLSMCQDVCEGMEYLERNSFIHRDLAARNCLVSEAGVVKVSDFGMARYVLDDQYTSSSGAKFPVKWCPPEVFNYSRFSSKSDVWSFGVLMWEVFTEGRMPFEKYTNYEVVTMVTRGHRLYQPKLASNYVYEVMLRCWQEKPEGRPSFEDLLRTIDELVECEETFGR
# [5] = biological target: Serine/threonine-protein kinase 38-like (Homo sapiens) (UniProt Q9Y2H1); assay: Inhibition of NDR2 at 1 uM
# Sequence of Serine/threonine-protein kinase 38-like (Homo sapiens) (Q9Y2H1 2-464 limits assumed): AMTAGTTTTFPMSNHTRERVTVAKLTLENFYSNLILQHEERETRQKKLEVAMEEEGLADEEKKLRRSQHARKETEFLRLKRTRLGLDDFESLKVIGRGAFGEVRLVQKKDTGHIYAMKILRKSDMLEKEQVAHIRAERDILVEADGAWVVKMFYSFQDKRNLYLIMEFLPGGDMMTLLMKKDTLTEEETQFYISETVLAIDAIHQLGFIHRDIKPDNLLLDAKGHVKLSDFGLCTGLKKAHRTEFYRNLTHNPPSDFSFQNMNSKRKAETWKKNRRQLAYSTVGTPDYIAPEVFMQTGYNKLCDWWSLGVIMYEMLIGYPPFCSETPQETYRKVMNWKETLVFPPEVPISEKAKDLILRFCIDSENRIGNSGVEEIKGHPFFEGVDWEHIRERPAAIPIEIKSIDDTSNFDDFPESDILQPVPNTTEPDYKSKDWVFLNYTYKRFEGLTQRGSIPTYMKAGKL
# [6] = tested on: Phosphatidylinositol 4,5-bisphosphate 3-kinase catalytic subunit alpha isoform (Homo sapiens), P42336 [C420R]; assay: Inhibition of PIK3CA C420R mutant at 1 uM
# Sequence of Phosphatidylinositol 4,5-bisphosphate 3-kinase catalytic subunit alpha isoform (Homo sapiens), P42336 [C420R] (P42336 whole entry C420R, canonical isoform): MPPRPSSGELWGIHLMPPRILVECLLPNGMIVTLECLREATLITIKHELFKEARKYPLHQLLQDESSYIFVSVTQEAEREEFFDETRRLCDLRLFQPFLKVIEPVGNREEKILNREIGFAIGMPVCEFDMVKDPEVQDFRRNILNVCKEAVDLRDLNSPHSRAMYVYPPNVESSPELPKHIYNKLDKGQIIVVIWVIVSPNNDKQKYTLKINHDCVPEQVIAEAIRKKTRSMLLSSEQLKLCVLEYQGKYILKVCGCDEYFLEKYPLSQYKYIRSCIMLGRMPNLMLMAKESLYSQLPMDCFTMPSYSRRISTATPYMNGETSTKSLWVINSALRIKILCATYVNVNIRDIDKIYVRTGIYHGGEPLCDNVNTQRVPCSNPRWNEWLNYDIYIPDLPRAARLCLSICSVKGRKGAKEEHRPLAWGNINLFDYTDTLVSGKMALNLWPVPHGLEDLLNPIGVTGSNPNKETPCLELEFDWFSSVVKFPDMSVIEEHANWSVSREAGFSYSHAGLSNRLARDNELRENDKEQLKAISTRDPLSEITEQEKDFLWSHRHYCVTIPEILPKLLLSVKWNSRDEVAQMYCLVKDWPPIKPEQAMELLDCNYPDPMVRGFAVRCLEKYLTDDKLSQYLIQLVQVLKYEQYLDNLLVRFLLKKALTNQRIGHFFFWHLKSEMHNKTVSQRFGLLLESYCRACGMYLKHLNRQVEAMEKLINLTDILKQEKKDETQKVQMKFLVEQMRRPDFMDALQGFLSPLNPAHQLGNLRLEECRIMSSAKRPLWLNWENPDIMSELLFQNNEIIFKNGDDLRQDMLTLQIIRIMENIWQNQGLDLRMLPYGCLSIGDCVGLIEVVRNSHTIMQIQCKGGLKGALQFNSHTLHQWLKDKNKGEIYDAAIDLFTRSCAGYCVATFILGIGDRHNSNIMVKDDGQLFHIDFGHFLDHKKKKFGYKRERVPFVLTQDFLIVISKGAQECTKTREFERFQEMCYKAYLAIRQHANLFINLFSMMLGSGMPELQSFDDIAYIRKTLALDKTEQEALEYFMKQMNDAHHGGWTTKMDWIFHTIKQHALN
# [7] = biological target: Cyclin-dependent kinase 9 (Homo sapiens) (UniProt P50750); assay: Inhibition of CDK9 at 1 uM
# Sequence of Cyclin-dependent kinase 9 (Homo sapiens) (P50750 whole entry): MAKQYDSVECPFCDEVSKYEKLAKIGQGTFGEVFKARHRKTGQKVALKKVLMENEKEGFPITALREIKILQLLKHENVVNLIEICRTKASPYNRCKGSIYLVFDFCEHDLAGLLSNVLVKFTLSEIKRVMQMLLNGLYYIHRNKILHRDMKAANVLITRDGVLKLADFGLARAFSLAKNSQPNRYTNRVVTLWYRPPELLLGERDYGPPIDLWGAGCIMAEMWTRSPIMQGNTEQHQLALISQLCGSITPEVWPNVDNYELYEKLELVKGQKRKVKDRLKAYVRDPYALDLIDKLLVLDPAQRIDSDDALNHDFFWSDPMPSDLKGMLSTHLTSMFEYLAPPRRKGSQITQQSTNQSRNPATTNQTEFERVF
# [8] = biological target: T3, Activin receptor type-1 (Homo sapiens) (UniProt Q04771); assay: Inhibition of ACVR1 at 1 uM
# T3 sequence (whole entry): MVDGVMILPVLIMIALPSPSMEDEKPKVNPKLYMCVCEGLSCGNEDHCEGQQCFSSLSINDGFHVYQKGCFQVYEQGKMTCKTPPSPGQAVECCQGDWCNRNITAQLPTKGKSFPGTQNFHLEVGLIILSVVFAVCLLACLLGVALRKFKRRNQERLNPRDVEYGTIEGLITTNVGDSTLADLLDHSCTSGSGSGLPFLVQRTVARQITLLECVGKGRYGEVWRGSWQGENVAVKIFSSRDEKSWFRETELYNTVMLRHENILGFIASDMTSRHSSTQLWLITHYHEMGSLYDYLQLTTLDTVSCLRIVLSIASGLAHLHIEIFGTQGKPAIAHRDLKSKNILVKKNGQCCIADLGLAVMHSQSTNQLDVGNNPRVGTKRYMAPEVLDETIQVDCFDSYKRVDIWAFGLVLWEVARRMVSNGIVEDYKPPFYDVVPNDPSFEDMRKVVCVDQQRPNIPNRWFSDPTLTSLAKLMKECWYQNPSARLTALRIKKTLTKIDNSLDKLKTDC
# Method in brief: (§1)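 Ambit KINOMEscan screen at a single concentration across a 250–400 kinase panel, recorded as percent inhibition. Selectivity was expressed as S(90), the fraction of kinases inhibited >90%.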
# [9] = biological target: T4, Atypical kinase COQ8B, mitochondrial (Homo sapiens) (UniProt Q96D53); assay: Inhibition of ADCK4 at 1 uM; method in brief: as §1
# T4 sequence (whole entry): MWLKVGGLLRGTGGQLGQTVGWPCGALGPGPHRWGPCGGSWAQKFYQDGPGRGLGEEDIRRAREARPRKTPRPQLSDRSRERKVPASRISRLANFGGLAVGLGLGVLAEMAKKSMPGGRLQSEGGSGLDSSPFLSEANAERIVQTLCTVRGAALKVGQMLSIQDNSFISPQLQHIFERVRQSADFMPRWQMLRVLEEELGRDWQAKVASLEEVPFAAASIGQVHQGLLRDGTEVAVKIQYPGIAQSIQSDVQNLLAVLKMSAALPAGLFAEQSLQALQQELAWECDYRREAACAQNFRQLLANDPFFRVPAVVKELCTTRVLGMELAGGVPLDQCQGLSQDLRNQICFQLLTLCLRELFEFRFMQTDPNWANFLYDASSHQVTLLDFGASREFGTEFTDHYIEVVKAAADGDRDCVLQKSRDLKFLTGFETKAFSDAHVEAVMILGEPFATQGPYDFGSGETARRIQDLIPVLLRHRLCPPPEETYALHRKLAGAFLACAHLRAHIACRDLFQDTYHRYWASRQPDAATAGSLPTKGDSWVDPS
# Sequence of Tyrosine-protein kinase Fyn (Homo sapiens) (P06241 2-537 limits assumed): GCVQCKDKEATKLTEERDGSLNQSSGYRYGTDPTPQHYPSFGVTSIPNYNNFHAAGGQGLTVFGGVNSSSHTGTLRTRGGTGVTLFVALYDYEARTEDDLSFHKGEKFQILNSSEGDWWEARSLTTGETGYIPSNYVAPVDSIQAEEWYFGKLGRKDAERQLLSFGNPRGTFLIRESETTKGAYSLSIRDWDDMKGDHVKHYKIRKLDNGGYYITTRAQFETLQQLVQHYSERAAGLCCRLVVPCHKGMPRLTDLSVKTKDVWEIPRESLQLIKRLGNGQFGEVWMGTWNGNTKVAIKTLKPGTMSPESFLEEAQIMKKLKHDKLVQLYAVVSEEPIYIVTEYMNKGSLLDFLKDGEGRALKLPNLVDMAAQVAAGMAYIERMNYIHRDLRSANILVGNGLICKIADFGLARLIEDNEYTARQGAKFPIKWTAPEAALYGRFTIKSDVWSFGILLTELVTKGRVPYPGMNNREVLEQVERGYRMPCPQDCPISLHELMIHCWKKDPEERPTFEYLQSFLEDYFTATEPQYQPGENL
Compound,inhibition [1],inhibition [2],inhibition [3],inhibition [4],inhibition [5],inhibition [6],inhibition [7],inhibition [8],inhibition [9]
CN1CCN(c2ccc(-c3cnc4c(c3)N(Cc3cc(Cl)ccc3C(F)(F)F)CCN4)cn2)CC1,< 50%,< 50%,< 50%,< 50%,< 50%,< 50%,< 50%,< 50%,< 50%
O=C(c1ccc(-c2cnc3c(c2)N(Cc2cc(Cl)ccc2C(F)(F)F)CCN3)cc1)N1CCC(N2CCCC2)CC1,< 50%,< 50%,< 50%,,< 50%,,,< 50%,< 50%
COC1CCN(C(=O)c2ccc(-c3cnc4c(c3)N(Cc3cc(Cl)ccc3C(F)(F)F)CCN4)cc2)CC1,< 50%,< 50%,< 50%,,< 50%,,,< 50%,< 50%
CC(=O)N1CCN(c2cc(-c3cnc4c(c3)N(Cc3cc(Cl)ccc3C(F)(F)F)CCN4)ccn2)CC1,< 50%,< 50%,< 50%,< 50%,< 50%,< 50%,< 50%,< 50%,< 50%
CN1CCN(c2ccc(-c3cnc4c(c3)N(Cc3c(F)ccc(F)c3Cl)CCN4)cn2)CC1,< 50%,< 50%,< 50%,< 50%,< 50%,< 50%,< 50%,< 50%,< 50%
O=C(c1ccc(-c2cnc3c(c2)N(Cc2cc(Cl)ccc2C(F)(F)F)CCN3)cc1)N1CCCCC1,< 50%,< 50%,< 50%,,< 50%,,,< 50%,< 50%
CN1CCN(c2ccc(-c3cnc4c(c3)N(Cc3cc(Cl)ccc3Cl)CCN4)cn2)CC1,< 50%,< 50%,< 50%,< 50%,< 50%,< 50%,< 50%,< 50%,< 50%

# Now from value to molecule:
inhibition [1],inhibition [2],inhibition [3],inhibition [4],inhibition [5],inhibition [6],inhibition [7],inhibition [8],inhibition [9],Compound
< 50%,< 50%,< 50%,,< 50%,,,< 50%,< 50%,O=C(O)c1ccc(-c2cnc3c(c2)N(Cc2cc(Cl)ccc2C(F)(F)F)CCN3)cc1
< 50%,< 50%,< 50%,< 50%,< 50%,< 50%,< 50%,< 50%,< 50%,FC(F)(F)c1ccc(Cl)cc1CN1CCNc2ncc(-c3ccnc(N4CCNCC4)c3)cc21
< 50%,< 50%,< 50%,< 50%,< 50%,< 50%,< 50%,< 50%,< 50%,CN1CCN(c2ccc(-c3cnc4c(c3)N(Cc3cc(F)ccc3F)CCN4)cn2)CC1
